# Screens as filed in PubChem BioAssay.
# This is a sample that favours compounds with a hit; in the whole collection about 2.9% have one here.
# Beta2AR agonist: human beta-2 adrenergic receptor agonism by FAP. AID 504454. response, % (no concentration beside the values). 340,000 tested, 0.43% active. Am2.2-beta2AR cells, FAP receptor internalization, flow cytometry;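 active = response above a set limit, near 3 SD of response in nonfluorescent compounds, cut at about 42% in these data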
# Dynein transport: blocks dynein driven cargo transport along microtubules | 3617.4 mouse cells, GR-EGFP nuclear translocation imaging; test concentration mostly 20 µM; stimulated with dexamethasone, 1 µM; stronger effect = lower value | z-score, hits read low | 220,000 tested, 0.47% active | AID 1381;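 active = plate z-score of nuclear minus cytoplasmic receptor signal below a set negative limit, without overly bright fluorescence or cell loss, cut at about -3.5 in these data, passing the limit was not always enough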;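 also: z-score of nuclear minus cytoplasmic ring GR-EGFP intensity difference per well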
#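 Medium: Induction medium lacking tetracycline, stripped serum | Probe or stimulus: 1.0 µM final dexamethasone stimulus | Schedule: 48 h induction, then 1 h compound, then 30 min agonist, 37 °C | Signal: Automated 10x imaging of fixed Hoechst-stained cells | Evaluation: Per-cell GR-EGFP intensity, nucleus versus surrounding cytoplasmic ring, well-averaged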
# MEKK2mut PB1 HTS: signal of MEK5 binding to mutant human MEKK2 PB1 domain | percent response, % at 10 µM | bead flow cytometry, Alexa488-MEK5 binding to MEKK2 mutant | 290,000 tested, 0.35% active; in the data active = percent response above about 24%, passing the limit was not always enough
# MEKK2wt PB1 HTS: raises or lowers MEK5 binding to wildtype human MEKK2 PB1 domain; Q9Y2U5; bead flow cytometry, Alexa488-MEK5 binding to MEKK2 WT; actives lie on both sides; binding response (% of control), % at 10 µM; 290,000 tested, 1.1% active; AID 1531; in the data active = binding response below about 67% or above about 130%
# ATG4B inhibitor: ATG4B (human) cysteine protease inhibition; Q9Y4P1; 340,000 tested, 0.51% active; inhibition, % at 8.33 µM; ATG4B cleavage of LC3-PLA2, NBD-HPC fluorescence, 1 h; in the data active = inhibition above about 40%
# Target sequence (Q9Y4P1 whole entry, looked up): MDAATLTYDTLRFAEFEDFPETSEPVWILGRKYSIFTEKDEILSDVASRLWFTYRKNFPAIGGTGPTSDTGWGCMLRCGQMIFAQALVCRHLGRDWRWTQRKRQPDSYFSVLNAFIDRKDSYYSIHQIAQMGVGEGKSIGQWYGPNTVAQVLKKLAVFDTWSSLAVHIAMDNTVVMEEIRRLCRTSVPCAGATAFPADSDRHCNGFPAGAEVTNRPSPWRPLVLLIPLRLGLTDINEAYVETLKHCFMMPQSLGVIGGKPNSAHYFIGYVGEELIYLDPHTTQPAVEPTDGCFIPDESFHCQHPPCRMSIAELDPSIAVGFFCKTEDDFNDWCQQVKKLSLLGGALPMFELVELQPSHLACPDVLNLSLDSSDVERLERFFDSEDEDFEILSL
# MEKK3 PB1 HTS: modulators (inhibitors or enhancers) of MEK5 binding to human MEKK3 PB1 domain; bead-based flow cytometry, Alexa488-MEK5 binding to MEKK3; actives lie on both sides; 0 = blocked by unlabeled MEK5, 100 = vehicle; 290,000 tested, 1.4% active; Q99759; binding response (% of control), % at 10 µM;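 active = binding response more than 3 SD above or below the average of its plate-row segment, actives on both sides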;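 also: Alexa488 bead fluorescence after subtracting the streptavidin-only scavenger bead signal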
# ATG4B conf: ATG4B (human) inhibition, single-dose confirmed. shares compounds with ATG4B inhibitor. ATG4B protease fluorescent substrate cleavage assay. inhibition, % at 8.33 µM. 320 tested, 92% active. AID 504757; in the data active = inhibition above about 39%
# PLA2 ctr: counter-screen for ATG4B inhibitors: human phospholipase A2; shares compounds with ATG4B inhibitor; purified PLA2, NBD-C6-HPC fluorescence, 45 min; inhibition, % at 8.33 µM; 1,600 tested, 66% active; in the data active = inhibition above about 50%
# Target sequence (P04054 whole entry, looked up): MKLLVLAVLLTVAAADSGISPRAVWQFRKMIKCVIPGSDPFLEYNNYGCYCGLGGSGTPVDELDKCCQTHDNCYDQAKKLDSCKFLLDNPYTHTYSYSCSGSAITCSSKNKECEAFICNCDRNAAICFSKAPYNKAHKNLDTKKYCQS
# A number is an active result; . = inactive; / = no result shown.
SMILES,Beta2AR agonist,Dynein transport,MEKK2mut PB1 HTS,MEKK2wt PB1 HTS,ATG4B inhibitor,MEKK3 PB1 HTS,PLA2 ctr,others
COC(=O)c1cc(C)nc2c1C(=O)C(=O)C=C2N1CCOCC1,61,/,.,.,75,.,.,ATG4B conf=.
O=C(NCCC1CCCCN1S(=O)(=O)c1ccccc1)C(=O)NCc1ccc(F)cc1 (stereo not drawn),.,/,/,/,.,/,/,
CCCNC(=O)C(Cc1cccc(Cl)c1)NC(=O)c1ccccc1 (stereo not drawn),.,/,/,/,.,/,/,
O=C(CSc1nc2c(sc3ccccc32)c(=O)n1Cc1ccccc1)NCC1CCCO1 (stereo not drawn),.,.,.,.,.,.,/,
COc1cc(NC(=S)Nc2cccc(Cl)c2Cl)c(OC)cc1Cl,.,.,.,.,40,.,60,
COn1c(SC(C)C)nc2ccccc2c1=O,.,.,.,.,.,.,/,
COc1ccc(Br)cc1/C=C(\C(=O)O)c1ccc(S(=O)(=O)N2CCCCC2)s1,.,/,/,/,84,/,87,
CCOC(=O)c1c(C)nc2sc(C(N)=O)c(N)c2c1-c1ccccc1,.,.,.,.,54,.,61,
CCOc1ccc(NC(=O)COc2nsnc2N2CCCCC2)cc1,.,.,.,.,.,.,/,
CCOC(=O)c1c(C)nc2sc(C(=O)Nc3ccccc3)c(N)c2c1-c1ccc(OC)cc1,.,.,.,.,.,.,/,
COc1ccc(S(=O)(=O)N2CCCN(CC(=O)Nc3ccc4c(c3)OCO4)CC2)cc1,.,.,/,/,.,/,/,
Cc1ccc(-c2cc(=O)c3cc(C)ccc3[nH]2)cc1,.,.,.,.,72,.,.,
CCCc1cc(=O)[nH]c(SCC(=O)Nc2cccc(S(=O)(=O)N3CCOCC3)c2)n1,.,/,/,/,.,/,/,
O=C(CN1C(=O)/C(=C/c2ccco2)SC1=S)Nc1ccc(C(=O)O)c(O)c1,.,/,.,.,62,.,.,ATG4B conf=57
COc1ccc(OC)c(S(=O)(=O)N/N=C(/C)c2ccc3c(c2)OCO3)c1,.,/,.,.,.,.,/,
Cc1ccc(CNC(=S)Nc2ccc(OC(F)F)cc2C)cc1,.,.,.,.,.,.,/,
O=C(CSCc1c(Cl)cccc1Cl)Nc1ccccc1-c1ccccc1,.,.,.,.,74,.,80,
Cc1ccc(OCC(=O)N/N=C\c2cn(Cc3ccccc3)c3ccccc23)cc1C,.,.,.,.,43,.,.,
Fc1ccc(NC(=S)Nc2ccc(F)c(Cl)c2)cc1Cl,.,.,.,.,72,.,76,
C#CCOCCOCCOCCNc1nc(N2CCN(C(=O)CCCCCCCCCCNC(=O)[C@H](CCCCN)n3cc(C[C@@H](C)CC)nn3)CC2)nc(N2CCN(C(=O)CCCCCCCCCCNC(=O)[C@H](CCCN=C(N)N)n3cc(C[C@@H](C)CC)nn3)CC2)n1,42,/,/,/,88,/,81,
c1coc(CNC2CCCCCCC2)c1,.,.,.,.,.,.,/,
Cc1sc2nc(C3CCCCC3)nc(SCC(=O)N3CC(=O)Nc4ccccc43)c2c1C,.,.,.,.,94,.,.,ATG4B conf=26
O=S(=O)([O-])C(c1ccccc1)[n+]1ccccc1 (stereo not drawn),.,/,/,/,.,/,/,
COC(=O)c1cccc(NC(=S)Nc2cccc(Cl)c2Cl)c1,.,.,.,.,44,.,.,
O=C(/C=C/c1cccc([N+](=O)[O-])c1)N1CCN(c2ccccn2)CC1,.,/,.,.,.,.,/,
SMILES,Beta2AR agonist,Dynein transport,MEKK2mut PB1 HTS,MEKK2wt PB1 HTS,ATG4B inhibitor,MEKK3 PB1 HTS,PLA2 ctr,others
Cc1nn(Cc2c(F)c(F)c(F)c(F)c2F)c(C)c1NC(=O)c1ccc(COc2ccccc2Cl)o1,.,.,/,/,68,/,79,
CCN(CC)S(=O)(=O)c1ccc(N2CCOCC2)c(NC(=O)COc2ccccc2C)c1,.,/,/,/,62,/,76,
COc1cccc(/C=N/NC(=O)CSc2nnc(C)n2-c2ccccc2)c1O,.,.,/,/,.,/,/,
Brc1ccc(-c2nnc3n2C2(CCCC2)Cc2ccccc2-3)o1,.,.,.,.,52,.,63,
Cc1ccc(-n2c(SCc3ccc([N+](=O)[O-])cc3)nc3ccccc3c2=O)cc1,.,.,.,.,41,.,.,
Cc1ccc(NC(=S)NCc2ccc(Cl)cc2)c(OC(F)F)c1,.,/,.,.,47,.,55,
O=C(Nc1ccc(S(=O)(=O)Nc2ncccn2)cc1)C12CC3CC(CC(Cl)(C3)C1)C2,.,/,/,/,.,/,/,
CCn1c(N2CCN(S(=O)(=O)c3ccc(Cl)cc3)CC2)nc2ccccc21,.,.,.,.,60,.,67,
NS(=O)(=O)c1ccc(NC(=O)c2ccc(S(=O)(=O)N3CCCCCC3)cc2)cc1,.,/,/,/,.,/,/,
Cc1cccc(C)c1OCc1cc(C(=O)N2CCCCCCC2)no1,.,/,.,.,40,.,50,
O=C(O)CC/C(=C\c1ccc(N2CCCC2)c([N+](=O)[O-])c1)c1nc2ccccc2s1,.,.,.,.,83,.,83,
O=C(/C=C/c1ccccc1[N+](=O)[O-])Oc1ccccc1,/,/,.,.,/,.,/,
O=C1NC(=S)S/C1=C\c1ccc(SCc2ccccc2)o1,.,.,.,.,40,.,56,
COc1cccc(NC(=O)C2CCC(CNS(=O)(=O)c3ccc4c(c3)CC(C)N4C(C)=O)CC2)c1 (stereo not drawn),.,/,.,.,.,.,/,
Fc1ccc(Nc2nc(N/N=C/c3ccco3)nc(N3CCCCC3)n2)cc1,.,.,.,.,64,.,78,
COc1ccc(-c2nn(-c3ccccc3)cc2C(=O)N2CCN(S(=O)(=O)c3cccc(F)c3)CC2)cc1,.,/,/,/,.,/,/,
Cc1cccc(C(=O)O/N=C2\CCCc3ccccc32)c1,.,.,.,.,45,.,.,
CC(C)(C)c1ccc(CN2C(=O)CSC2=O)cc1,.,.,.,.,.,.,/,
O=C1CC(c2ccccc2)CN1C(=O)c1cncc(Br)c1 (stereo not drawn),.,.,.,.,.,.,/,
Cc1ccc(Nc2nc(NCCCN3CCOCC3)nc(N)c2[N+](=O)[O-])cc1,.,.,.,.,.,.,/,
O=C(C(=O)c1ccc(O)c(O)c1)c1ccc(O)c(O)c1,.,/,/,/,.,/,/,
C/C(=N/NC(=O)CNC(=O)C1COc2ccccc2O1)c1ccc([N+](=O)[O-])cc1 (stereo not drawn),.,/,.,.,.,.,/,
CCN(C(=O)CSc1nnc(-c2ccncc2)n1Cc1ccccc1)C1CCS(=O)(=O)C1 (stereo not drawn),.,.,.,.,.,.,/,
CC(=O)c1sc(NC(=O)CCS(=O)(=O)c2ccc(Cl)cc2)nc1C,.,/,/,/,.,/,/,
